Assay results of several laboratories.
Target: Serine/threonine-protein kinase PAK 6 (PAK6, Homo sapiens, UniProt Q9NQU5)

SMILES | assay | setting | remaining binding [%]
CNC(=O)[C@@H]1CC[C@@H](n2c(-c3ccc4cnccc4c3)nc3ccc(C(=O)NCc4cccc(C(N)=O)c4)cc32)C1 | binding, competition with immobilised ligand | 1 µM | 100
Cc1cnc(Nc2ccc(C(=O)N3CCC(N4CCCC4)CC3)cc2)nc1-c1cc2ccccc2s1 | binding, competition with immobilised ligand | 1 µM | 63
O=C(NC[C@@H]1[C@H]2CN(C(=O)OCc3cc(C(F)(F)F)cc(C(F)(F)F)c3)C[C@@H]12)c1ccc2[nH]nnc2c1 | cell-free assay, competition with immobilised ligand | 1 µM | 93
O=C(c1ccc(Nc2nccc(-c3cc4ccccc4s3)n2)cc1)N1CCC(N2CCCC2)CC1 | binding, competition with immobilised ligand | 1 µM | 100
N[C@@H]1CCN(c2nccc(-c3cnn4ncccc34)n2)C1 | binding | 1 µM | 100
CC1=C(C#N)[C@@H](c2ccc3[nH]nc(C)c3c2)C(C#N)=C(c2ccc(Cl)cc2)N1 | cell-free assay, competition with immobilised ligand | 1 µM | 100
F[C@@H]1CCN(c2nccc(-c3cnn4ncccc34)n2)C1 | binding | 1 µM | 100
FC(F)(F)Oc1cccc(-c2cnc3ccc(-c4ccncc4)nn23)c1 | cell-free assay, competition with immobilised ligand | 5 µM | 53
c1ccc(N2CCN(Cc3nc4ccccc4[nH]3)CC2)nc1 | cell-free assay, competition with immobilised ligand | 1 µM | 100
c1cnn2ncc(-c3ccnc(N4CCC45COC5)n3)c2c1 | binding | 1 µM | 81
C[C@@H](c1ccc(-n2cnc3c(N)ncnc32)cc1)N1CCc2nn(C)c(Cc3ccccc3)c2C1=O | binding, competition with immobilised ligand | 0.1 µM | 96
CC1CCCN1c1nccc(-c2cnn3ncccc23)n1 (centres unmarked) | binding | 1 µM | 100
N#CC1(c2ccccn2)CCN(Cc2cc(C(=O)N3CCCC3)c(=O)n3ccccc23)CC1 | cell-free assay, competition with immobilised ligand | 1 µM | 100
O=C(c1ccc(Nc2ncc(Cl)c(-c3ccc(Cl)s3)n2)cc1)N1CCC(N2CCCC2)CC1 | binding, competition with immobilised ligand | 1 µM | 52
CCN1CCN(Cc2ccc(C(=O)Nc3ccc(C)c(Oc4ccc5c(c4)CC(=O)N5)c3)cc2C(F)(F)F)CC1 | binding, competition with immobilised ligand | 1 µM | 100
CO[C@@H](C)c1c(Nc2ccc([C@@H](N(C)C(=O)C3CCS(=O)(=O)CC3)C(F)(F)F)cc2)cnc2cc(Cl)nn12 | cell-free assay, competition with immobilised ligand | 1 µM | 100
C[C@@H]1CCN(c2nccc(-c3cnn4ncccc34)n2)C1 | binding | 1 µM | 87
CS(=O)(=O)N1CCCC(NC(=O)[C@H](CCC2CCCCC2)NC(=O)c2ccc(CNC(=O)c3cnc4ccccn34)cc2)C1 (some centres unmarked) | cell-free assay, competition with immobilised ligand | 0.1 µM | 100
COc1ccnn2ncc(-c3ccnc(N(C)C)n3)c12 | binding | 1 µM | 97
O=C(NCC1CCOCC1)c1n[nH]cc1NC(=O)c1c(F)cccc1F | binding, competition with immobilised ligand | 1 µM | 86
